# Results taken from ChEMBL document CHEMBL1141374 (J Med Chem, 2007).
# Experiments:
# M14 = assay: Growth inhibition in M14 cells; type: functional; conditions: Homo sapiens
# HCC 2998 = assay: Growth inhibition in HCC2998 cells; type: functional; conditions: Homo sapiens
# SNB-75 = assay: Growth inhibition in SNB75 cells; type: functional; conditions: Homo sapiens
# NCI-H460 = assay: Growth inhibition in NCI-H460 cells; type: functional; conditions: Homo sapiens
# ZR-75-1 = assay: Cytotoxicity against ZR-75-1 cell line; type: cell-based; conditions: Homo sapiens
# In short: (§1)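 Log-phase cells were diluted to 20 000–30 000 cells/mL, seeded, and left to attach overnight. They were then exposed to compounds at 10^–5–10^–12 M for 72 h at 37 °C in 5% CO2. Viable cells were measured by MTT, with absorbance read at 595 nm. Each compound ran in triplicate in at least three independent assays. IC50 came from nonlinear regression, and average values were reported.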
# [1] = Cytotoxicity against KB-3-1 cell line; type: cell-based; conditions: Homo sapiens; in short: as §1
# [2] = Growth inhibition in HS 578T cells; type: functional; conditions: Homo sapiens
# RXF 393 = assay: Growth inhibition in RXF393 cells; type: functional; conditions: Homo sapiens
# HOP-92 = assay: Growth inhibition in HOP92 cells; type: functional; conditions: Homo sapiens
# UO-31 = assay: Growth inhibition in UO31 cells; type: functional; conditions: Homo sapiens
# NCI-H322M = assay: Growth inhibition in NCI-H322M cells; type: functional; conditions: Homo sapiens
# [3] = Growth inhibition in HCC116 cells; type: functional; conditions: Homo sapiens
# OVCAR-4 = assay: Growth inhibition in OVCAR4 cells; type: functional; conditions: Homo sapiens
# IGROV-1 = assay: Growth inhibition in IGROV1 cells; type: functional; conditions: Homo sapiens
# Tubulin = assay: Inhibition of tubulin polymerization; type: protein-complex assay, Homo sapiens
# In short: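 Kit-based assay run per the manufacturer's instructions. Tubulin (>99% pure, 3 mg/mL) in G-PEM buffer, in a prewarmed plate with compound at 0.03–30 μM. OD340 nm read every 60 s at 37 °C for 1 h.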
# A549 = assay: Growth inhibition in A549 cells; type: functional; conditions: Homo sapiens
# OVCAR-5 = assay: Growth inhibition in OVCAR5 cells; type: functional; conditions: Homo sapiens
# U-251 = assay: Growth inhibition in U251cells; type: functional; conditions: Homo sapiens
# HeLa = assay: Cytotoxicity against HeLa cell line; type: cell-based; conditions: Homo sapiens; in short: as §1
# SK-OV-3 = assay: Growth inhibition in SKOV3 cells; type: functional; conditions: Homo sapiens
# SF-539 = assay: Growth inhibition in SF539 cells; type: functional; conditions: Homo sapiens
# EKVX = assay: Growth inhibition in EKVX cells; type: functional; conditions: Homo sapiens
# UACC-62 = assay: Growth inhibition in UACC62 cells; type: functional; conditions: Homo sapiens
# TK-10 = assay: Growth inhibition in TK10 cells; type: functional; conditions: Homo sapiens
# A498 = assay: Growth inhibition in A498 cells; type: functional; conditions: Homo sapiens
# KM12 = assay: Growth inhibition in KM12 cells; type: functional; conditions: Homo sapiens
# SF-268 = assay: Growth inhibition in SF268 cells; type: functional; conditions: Homo sapiens
# MDA-MB-435 = assay: Growth inhibition in MDA-MB-435 cells; type: functional; conditions: Homo sapiens
# SN12C = assay: Growth inhibition in SN12C cells; type: functional; conditions: Homo sapiens
# ACHN = assay: Growth inhibition in ACHN cells; type: functional; conditions: Homo sapiens
# [4] = Growth inhibition in MDA-MB-231/ATCC cells; type: functional; conditions: Homo sapiens
# COLO 205 = assay: Growth inhibition in COLO205 cells; type: functional; conditions: Homo sapiens
# OVCAR-8 = assay: Growth inhibition in OVCAR8 cells; type: functional; conditions: Homo sapiens
# DU-145 = assay: Growth inhibition in DU145 cells; type: functional; conditions: Homo sapiens
# HCT-116 = assay: Cytotoxicity against HCT116 cell line; type: cell-based; conditions: Homo sapiens; in short: as §1
# MCF7 = assay: Growth inhibition in MCF7 cells; type: functional; conditions: Homo sapiens
# PC-3 = assay: Growth inhibition in PC3 cells; type: functional; conditions: Homo sapiens
# SW-620 = assay: Growth inhibition in SW620 cells; type: functional; conditions: Homo sapiens
# NCI-H522 = assay: Growth inhibition in NCI-H522 cells; type: functional; conditions: Homo sapiens
# SF-295 = assay: Growth inhibition in SF295 cells; type: functional; conditions: Homo sapiens
# NCI/ADR-RES = assay: Growth inhibition in NCI/ADR-RES cells; type: functional; conditions: Homo sapiens
# HT-29 = assay: Growth inhibition in HT29 cells; type: functional; conditions: Homo sapiens
# T47D = assay: Growth inhibition in T47D cells; type: functional; conditions: Homo sapiens
# HL-60 = assay: Growth inhibition in HL60 cells; type: functional; conditions: Homo sapiens
# UACC-257 = assay: Growth inhibition in UACC257 cells; type: functional; conditions: Homo sapiens
# BT-549 = assay: Growth inhibition in BT549 cells; type: functional; conditions: Homo sapiens
# SNB-19 = assay: Growth inhibition in SNB19 cells; type: functional; conditions: Homo sapiens
# CCRF-CEM = assay: Growth inhibition in CCRF-CEM cells; type: functional; conditions: Homo sapiens
# [5] = Cytotoxicity against P-glycoprotein-overexpressing KB-V1 cell line; type: cell-based; conditions: Homo sapiens; in short: as §1
# NCI-H226 = assay: Growth inhibition in NCI-H226 cells; type: functional; conditions: Homo sapiens
# 786-0 = assay: Growth inhibition in 786-0 cells; type: functional; conditions: Homo sapiens
# CAKI-1 = assay: Growth inhibition in CAK1-1 cells; type: functional; conditions: Homo sapiens
# LOX IMVI = assay: Growth inhibition in LOX IMVI cells; type: functional; conditions: Homo sapiens
# SK-MEL-5 = assay: Growth inhibition in SK-MEL-5 cells; type: functional; conditions: Homo sapiens
# HOP-62 = assay: Growth inhibition in HOP62 cells; type: functional; conditions: Homo sapiens
# NCI-H23 = assay: Growth inhibition in NCI-H23 cells; type: functional; conditions: Homo sapiens
# K562 = assay: Growth inhibition in K562 cells; type: functional; conditions: Homo sapiens
# OVCAR-3 = assay: Growth inhibition in OVCAR-3 cells; type: functional; conditions: Homo sapiens
# [6] = Growth inhibition in HCC15 cells; type: functional; conditions: Homo sapiens
# SK-MEL-28 = assay: Growth inhibition in SK-MEL-28 cells; type: functional; conditions: Homo sapiens
structure (smiles),measurement,setting,value
COc1cc(-c2nncn2-c2ccc(N(C)C)cc2)cc(OC)c1OC,GI50,M14,50.1 nM
same,GI50,HCC 2998,85.1 nM
same,GI50,SNB-75,107 nM
same,GI50,NCI-H460,178 nM
same,IC50,ZR-75-1,308 nM
same,IC50,[1],119 nM
same,GI50,[2],417 nM
same,GI50,RXF 393,1620 nM
same,GI50,HOP-92,389 nM
same,GI50,UO-31,955 nM
same,GI50,NCI-H322M,2630 nM
same,GI50,[3],60.3 nM
same,GI50,OVCAR-4,20900 nM
same,GI50,IGROV-1,95.5 nM
same,IC50,Tubulin,4100 nM
same,GI50,A549,398 nM
same,GI50,OVCAR-5,4270 nM
same,GI50,U-251,151 nM
same,IC50,HeLa,29.6 nM
same,GI50,SK-OV-3,347 nM
same,GI50,SF-539,324 nM
same,GI50,EKVX,> 100000 nM
same,GI50,UACC-62,95.5 nM
same,GI50,TK-10,1660 nM
same,GI50,A498,490 nM
same,GI50,KM12,26.3 nM
same,GI50,SF-268,34.7 nM
same,GI50,MDA-MB-435,< 10 nM
same,GI50,SN12C,724 nM
same,GI50,ACHN,204 nM
same,GI50,[4],1020 nM
same,GI50,COLO 205,87.1 nM
same,GI50,OVCAR-8,2570 nM
same,GI50,DU-145,1860 nM
same,IC50,HCT-116,91.5 nM
same,GI50,MCF7,275 nM
same,GI50,PC-3,28.2 nM
same,GI50,SW-620,75.9 nM
same,GI50,NCI-H522,57.5 nM
same,GI50,SF-295,37.1 nM
same,GI50,NCI/ADR-RES,129 nM
same,GI50,HT-29,30.9 nM
same,GI50,T47D,47.9 nM
same,GI50,HL-60,105 nM
same,GI50,UACC-257,100000 nM
same,GI50,BT-549,25100 nM
same,GI50,SNB-19,204 nM
same,GI50,CCRF-CEM,61.7 nM
same,IC50,[5],323 nM
same,GI50,NCI-H226,100000 nM
same,GI50,786-0,398 nM
same,GI50,CAKI-1,135 nM
same,GI50,LOX IMVI,219 nM
same,GI50,SK-MEL-5,69.2 nM
same,GI50,HOP-62,275 nM
same,GI50,NCI-H23,6760 nM
same,GI50,K562,12.9 nM
same,GI50,OVCAR-3,34.7 nM
same,GI50,[6],60.3 nM
COc1ccc(-n2cnnc2-c2cc(OC)c(OC)c(OC)c2)cc1,GI50,M14,1950 nM
same,GI50,HCC 2998,295 nM
same,GI50,SNB-75,2340 nM
same,GI50,NCI-H460,3390 nM
same,IC50,ZR-75-1,522 nM
same,IC50,[1],373 nM
same,GI50,[2],2950 nM
same,GI50,RXF 393,1580 nM
same,GI50,HOP-92,> 100000 nM
same,GI50,NCI-H322M,5620 nM
same,GI50,[3],3020 nM
same,GI50,OVCAR-4,5500 nM
same,GI50,A549,8320 nM
same,GI50,OVCAR-5,3800 nM
same,GI50,U-251,4370 nM
same,IC50,HeLa,290 nM
same,GI50,SK-OV-3,6460 nM
same,GI50,SF-539,4070 nM
same,GI50,EKVX,37200 nM
same,GI50,UACC-62,3240 nM
same,GI50,TK-10,9770 nM
same,GI50,A498,3800 nM
same,GI50,KM12,2140 nM
same,GI50,SF-268,5890 nM
same,GI50,MDA-MB-435,234 nM
same,GI50,SN12C,4070 nM
same,GI50,ACHN,4470 nM
same,GI50,[4],3160 nM
same,GI50,COLO 205,3470 nM
same,GI50,OVCAR-8,4790 nM
same,GI50,DU-145,2950 nM
same,IC50,HCT-116,230 nM
same,GI50,MCF7,1700 nM
same,GI50,PC-3,4900 nM
same,GI50,SW-620,2750 nM
same,GI50,SF-295,1290 nM
same,GI50,NCI/ADR-RES,1780 nM
same,GI50,HT-29,2140 nM
same,GI50,HL-60,4070 nM
same,GI50,SK-MEL-28,9550 nM
same,GI50,UACC-257,3980 nM
same,GI50,BT-549,9770 nM
same,GI50,SNB-19,5250 nM
same,GI50,CCRF-CEM,1860 nM
same,IC50,[5],907 nM
same,GI50,NCI-H226,5250 nM
same,GI50,786-0,2510 nM
same,GI50,CAKI-1,2570 nM
same,GI50,LOX IMVI,4370 nM
same,GI50,SK-MEL-5,2400 nM
same,GI50,HOP-62,2090 nM
same,GI50,NCI-H23,3160 nM
same,GI50,K562,631 nM
same,GI50,OVCAR-3,1740 nM
same,GI50,[6],1700 nM
COc1cc(-c2nncn2-c2ccc3c(c2)CCN3C)cc(OC)c1OC,IC50,Tubulin,> 10000 nM
same,IC50,HeLa,4100 nM
same,IC50,HCT-116,3290 nM
COc1cc(-n2cnnc2-c2ccc3c(ccn3C)c2)cc(OC)c1OC,IC50,[1],15 nM
same,IC50,Tubulin,5600 nM
same,IC50,HeLa,18 nM
same,IC50,HCT-116,24.3 nM
same,IC50,[5],32.1 nM
COc1cc2c(c(OC)c1OC)-c1ccc(OC)c(=O)cc1[C@@H](NC(C)=O)CC2 [COLCHICINE],IC50,ZR-75-1,522 nM
same,IC50,[1],3.99 nM
same,IC50,HeLa,1.84 nM
same,IC50,HCT-116,2.75 nM
same,IC50,[5],620 nM
COc1ccc(/C=C\c2cc(OC)c(OC)c(OC)c2)cc1O [COMBRETASTATIN A4],IC50,ZR-75-1,0.24 nM
same,IC50,[1],0.78 nM
same,IC50,HeLa,0.3 nM
same,IC50,HCT-116,0.35 nM
same,IC50,[5],0.64 nM
CC(=O)O[C@H]1C(=O)[C@@]2(C)[C@H]([C@H](OC(=O)c3ccccc3)[C@]3(O)C[C@H](OC(=O)[C@H](O)[C@@H](NC(=O)c4ccccc4)c4ccccc4)C(C)=C1C3(C)C)[C@]1(OC(C)=O)CO[C@@H]1C[C@@H]2O [PACLITAXEL],IC50,ZR-75-1,308 nM
same,IC50,[1],23.3 nM
same,IC50,[5],> 10000 nM
